Test results: ChEMBL document CHEMBL1129784, “Decomposition pathways and in vitro HIV inhibitory effects of isoddA pronucleotides: toward a rational approach for intracellular delivery of nucleoside 5'-monophosphates” (J Med Chem, 1996)
Values joined by “and” are separate entries in the source; they are usually repeats but may differ in a detail not shown here. Equal values may be shown once.

Columns and labels:
[1] = Half life in CEM cell extracts (25 uM, 37 degree C); type: ADME, CCRF-CEM; details: human
Outline: (§1)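 Incubated at 25 µM initial concentration and 37 °C in full CEM cell extract, in RPMI 1640 with 10% heat-inactivated fetal calf serum, or in freshly withdrawn human serum. Aliquots analysed by on-line cleaning HPLC (precolumn deproteinization) with UV at 260 nm. Relative concentrations came from peak areas. Half-lives were derived from kinetic model fits: pseudo-first-order or substrate inhibition.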

[2] = Selectivity index which is the ratio between CC50 and EC50; type: functional
[3] = Half life in culture medium (25 uM, 37 degree C); type: ADME; outline: as §1
MT4 [4] = experiment: Effective dose to achieve 50% protection of MT-4 cells from acutely infected HIV-1 strain IIIB; type: functional, cell-based; details: Homo sapiens
Outline: (§2)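 Inhibition of virus-induced cytopathogenicity in acutely infected cells. HIV-1 IIIB in MT-4 cells at 100 CCID50; HIV-2 CBL-20 in C8166 cells at 1000 CCID50. 1 × 10^4 cells per well with various compound concentrations, 4 days at 37 °C, viability by MTT. EC50 is the dose giving 50% protection. Mean of three independent determinations.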

MT4 [5] = experiment: Ability to reduce 50% viability of mock-infected MT-4 cells; details: Homo sapiens
C8166 [6] = experiment: Ability to reduce 50% viability of C8166 cells acutely infected with HIV-2 strain IIIB; type: functional; details: Homo sapiens, in the assay text read “HIV-2 strain CBL-20” for “HIV-2 strain IIIB”
Outline: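 Cytotoxicity in mock-infected cells run in parallel with the antiviral assay: 1 × 10^4 MT-4 or C8166 cells per well with or without various compound concentrations, 4-day incubation at 37 °C, viable cells counted by MTT. CC50 is the dose reducing viability by 50% at day 4. Mean of three independent determinations; variation among duplicates <22%.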

C8166 [7] = experiment: Effective dose to achieve 50% protection of C8166 cells acutely infected with HIV-2 strain IIIB; type: functional, cell-based; details: Homo sapiens, in the assay text read “HIV-2 strain CBL-20” for “HIV-2 strain IIIB”; outline: as §2

Cc1cn(C2CC(N=[N+]=[N-])C(COP(=O)(OCCSC(=O)C(C)(C)C)OCCSC(=O)C(C)(C)C)O2)c(=O)[nH]c1=O (stereo not given)
half-life at 25 µM [1]: 1 h
SI [2]: 600 and 245
half-life at 25 µM [3]: 103 h

CC(=O)SCCOP(=O)(OCCSC(C)=O)OCC1OC(n2cc(C)c(=O)[nH]c2=O)CC1N=[N+]=[N-] (stereo not given)
half-life at 25 µM [1]: < 0.1 h
half-life at 25 µM [3]: 9 h

Cc1cn([C@H]2C[C@H](N=[N+]=[N-])[C@@H](CO)O2)c(=O)[nH]c1=O [ZIDOVUDINE]
EC50 (MT4 [4]): 5 nM
CC50 (MT4 [5]): 150000 nM
CC50 (C8166 [6]): > 500000 nM
SI [2]: 30000 and > 83000
EC50 (C8166 [7]): 6 nM
